# From ChEMBL document CHEMBL1135355, “Synthesis of novel water soluble benzylazolium prodrugs of lipophilic azole antifungals” (Bioorg Med Chem Lett, 2002)
# Assays:
# Rattus norvegicus [1] = assay: Effective dose required to inhibit the systemic […] infection was determined in rat by peroral administration; format: functional; details: po
# Summary of the method: (§1)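 Systemic A. fumigatus CF437 infection in male Fisher rats. Treatment twice on day 1, then once daily for the next 4 days, iv or po as the line states. ED50 taken on day 14.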
# Rattus norvegicus [2] = assay: Effective dose required to inhibit the systemic Candida albicans infection was determined in rat by peroral administration; format: functional; details: po
# Summary of the method: (§2)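 Male Fisher rats infected systemically with C. albicans ATCC48130. Dosing at 0, 4, 24 and 48 h post-infection, given iv or po as the line states. ED50 derived on day 14.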
# [3] = Conversion rate of the prodrug in human plasma; format: ADME, cell-free
# Summary of the method: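 Disappearance of prodrug through ester hydrolysis was followed, and the rate was expressed as half-life (T1/2, min).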
# Rattus norvegicus [4] = assay: Effective dose required to inhibit the systemic […] infection was determined in rat by intravenous administration; format: functional; summary of the method: as §1
# Rattus norvegicus [5] = assay: Effective dose required to inhibit the systemic Candida albicans infection was determined in rat by intravenous administration; format: functional; summary of the method: as §2
# Rattus norvegicus [6] = assay: Effective dose required to inhibit the pulmonary […] infection was determined in rat by intravenous administration; format: functional
# Summary of the method: (§3)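 Pulmonary A. fumigatus CF437 model in male Fisher rats immunosuppressed with cortisone acetate before infection. Dosed twice on the first day and once daily over the following 4 days, iv or po as the line states. ED50 determined on day 14.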
# Rattus norvegicus [7] = assay: Effective dose required to inhibit the pulmonary […] infection was determined in rat by peroral administration; format: functional; details: po; summary of the method: as §3
# [8] = Solubility of the prodrug in water was determined; format: physicochemical; details: buffer
T1/2 [3],Solubility [8],Structure (SMILES),ED50 (Rattus norvegicus [1]),ED50 (Rattus norvegicus [2]),ED50 (Rattus norvegicus [4]),ED50 (Rattus norvegicus [5]),ED50 (Rattus norvegicus [6]),ED50 (Rattus norvegicus [7])
< 0.033 h,49000 µg/mL,CNCC(=O)Oc1c(C)cc(C[n+]2cnn(C[C@](O)(c3ccc(F)cc3F)[C@@H](C)c3nc(-c4ccc(C#N)cc4)cs3)c2)cc1C.Cl.[Br-],19 µmol/kg,4.7 µmol/kg,17 µmol/kg,4.6 µmol/kg,8 µmol/kg,17 µmol/kg
2.1 h,> 5000 µg/mL,Cc1cc(C[n+]2cnn(C[C@](O)(c3ccc(F)cc3F)[C@@H](C)c3nc(-c4ccc(C#N)cc4)cs3)c2)cc(C)c1OC(=O)[C@@H]1CCCN1.O=C(O)C(F)(F)F.[Br-],> 55 µmol/kg,< 2.1 µmol/kg,> 35 µmol/kg,3.5 µmol/kg,17 µmol/kg,18 µmol/kg
,< 1 µg/mL,C[C@@H](c1nc(-c2ccc(C#N)cc2)cs1)[C@](O)(Cn1cncn1)c1ccc(F)cc1F [RAVUCONAZOLE],11 µmol/kg,1.6 µmol/kg,,,,19 µmol/kg
